Data as given in ChEMBL document CHEMBL1138185, “Discovery of protein phosphatase 2C inhibitors by virtual screening” (J Med Chem, 2006).
The source made the active and inactive calls. No cut-off for these calls is given here.

What was measured:
[1] = Inhibition of PP2A
Outline: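 Substrate: DARPP-32 pThr34, from rat DARPP-32 expressed in E. coli as a His-tag fusion and phosphorylated by PKA with γ-32P-ATP. Enzyme: PP2A trimer partially purified from rat brain. Duplicate reactions, 10 min at room temperature, stopped with TCA. Supernatant and pellet 32P counted by Cerenkov.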

[2] = target: Protein phosphatase 1A (Rattus norvegicus) (UniProt P20650); test: Inhibition of PP2C alpha at 100 uM
[3] = target: Protein phosphatase 1A (Rattus norvegicus) (UniProt P20650); test: Inhibition of PP2C alpha
[4] = Inhibition of PP1 at 100 uM
Outline: (§1)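 PP1 catalytic fragment acting on 32P-labeled phosphorylase a, which was made from rabbit muscle phosphorylase b with phosphorylase kinase. Duplicate reactions were started with substrate, run 10 min at room temperature and stopped with TCA. Released 32P measured by Cerenkov counting.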

[5] = Inhibition of PP1; outline: as §1
[6] = target: Calcineurin PP2B (Rattus norvegicus); test: Inhibition of PP2B

Sequence of Protein phosphatase 1A (Rattus norvegicus) (P20650 whole entry, looked up): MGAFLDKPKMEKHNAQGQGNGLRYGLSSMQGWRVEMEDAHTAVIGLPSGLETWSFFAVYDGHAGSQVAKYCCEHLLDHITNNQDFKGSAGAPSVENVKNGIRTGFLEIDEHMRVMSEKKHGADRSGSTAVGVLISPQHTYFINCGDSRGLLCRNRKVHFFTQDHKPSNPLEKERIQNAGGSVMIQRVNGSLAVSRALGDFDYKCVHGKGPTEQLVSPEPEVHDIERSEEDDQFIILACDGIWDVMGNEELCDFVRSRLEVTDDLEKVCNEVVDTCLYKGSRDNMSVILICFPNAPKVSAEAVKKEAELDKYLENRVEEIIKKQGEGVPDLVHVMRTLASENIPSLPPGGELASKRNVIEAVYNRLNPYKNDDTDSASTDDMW

Compound | Activity [1] | inhibition [2] | other results
CC1Oc2cc3c(-c4c(O)cc(O)c5c(O)c6c(cc45)OC(C)C(C)C6=O)c(O)cc(O)c3c(O)c2C(=O)C1C (configuration not stated) | Active |  | 
CCCCCCCCCCCC1N=C(N)N=C(N)N1c1cccc(Br)c1 (configuration not stated) | Active |  | 
CC(C)CC(N)C(=O)Nc1ccc2ccccc2c1 (configuration not stated) |  | > 30% | 
Ic1ccc2c(c1)N(c1ccccc1)c1cc(Nc3ccc4nc5ccc(I)cc5[n+](-c5ccccc5)c4c3)ccc1N2 |  | > 50% | 
C/N=C(N)/N=C(\N)Nc1cc2ccccc2c2ccccc12 |  | > 50% | IC50 [3]: 20 µM
Cc1cc(N)c2cc(NC(=O)Nc3ccc4nc(C)cc(N)c4c3)ccc2n1 | Active | > 30% | Activity [4]: Active
CC1(C)N=C(N)N=C(N)N1c1ccc(CCCCc2ccccc2)cc1 |  |  | IC50 [1]: 50 µM; IC50 [5]: 50 µM; IC50 [6]: 50 µM
